Experimental data taken from PMC7127808 (Biochimie, 2017).

Columns and labels:
[1] = target: T1, Porcine kidney APN (pAPN) (Sus scrofa, UniProt P15145); experiment: Porcine kidney APN; assay type: biochemical; settings: for Inhibition Type: Table 1, hAPN and pAPN, Lineweaver-Burk diagnosis (hAPN data not shown); for α (pAPN): factor between αKi and Ki vs pAPN; for IC50: read-out: IC50 vs pAPN, 30 min pre-incubation, substrate at KM, n = 4
T1 sequence (P15145 1-963): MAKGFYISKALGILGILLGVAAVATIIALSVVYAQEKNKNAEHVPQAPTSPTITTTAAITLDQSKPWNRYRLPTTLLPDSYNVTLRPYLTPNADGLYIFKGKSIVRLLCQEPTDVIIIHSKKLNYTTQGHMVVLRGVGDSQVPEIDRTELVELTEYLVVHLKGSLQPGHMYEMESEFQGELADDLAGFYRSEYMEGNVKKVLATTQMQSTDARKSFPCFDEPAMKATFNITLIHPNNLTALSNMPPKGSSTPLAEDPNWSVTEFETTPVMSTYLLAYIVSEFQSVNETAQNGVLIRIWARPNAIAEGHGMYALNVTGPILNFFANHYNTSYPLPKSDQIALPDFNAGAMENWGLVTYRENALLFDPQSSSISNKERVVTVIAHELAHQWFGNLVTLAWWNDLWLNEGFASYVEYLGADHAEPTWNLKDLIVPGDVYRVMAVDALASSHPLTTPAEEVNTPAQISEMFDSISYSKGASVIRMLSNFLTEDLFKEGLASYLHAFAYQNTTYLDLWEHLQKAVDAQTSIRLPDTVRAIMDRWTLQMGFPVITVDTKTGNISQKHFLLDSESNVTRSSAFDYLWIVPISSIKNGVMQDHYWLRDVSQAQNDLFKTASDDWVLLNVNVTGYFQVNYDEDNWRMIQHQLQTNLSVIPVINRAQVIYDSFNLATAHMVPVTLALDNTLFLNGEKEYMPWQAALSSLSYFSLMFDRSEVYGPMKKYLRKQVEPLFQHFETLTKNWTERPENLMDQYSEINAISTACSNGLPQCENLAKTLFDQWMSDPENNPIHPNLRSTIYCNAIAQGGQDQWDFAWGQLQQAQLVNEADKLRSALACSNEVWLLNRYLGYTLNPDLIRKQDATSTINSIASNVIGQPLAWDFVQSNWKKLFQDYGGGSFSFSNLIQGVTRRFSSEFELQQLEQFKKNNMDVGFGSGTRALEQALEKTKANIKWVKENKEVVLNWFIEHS

rat APN activity = target: T2, rat APN activity (Rattus norvegicus, UniProt P15684); experiment: In vivo effects of inhibitors on APN activity in rat organs; settings: for blood-brain barrier crossing: inferred from inhibition of APN activity in the brain of rats
T2 sequence (P15684 1-965): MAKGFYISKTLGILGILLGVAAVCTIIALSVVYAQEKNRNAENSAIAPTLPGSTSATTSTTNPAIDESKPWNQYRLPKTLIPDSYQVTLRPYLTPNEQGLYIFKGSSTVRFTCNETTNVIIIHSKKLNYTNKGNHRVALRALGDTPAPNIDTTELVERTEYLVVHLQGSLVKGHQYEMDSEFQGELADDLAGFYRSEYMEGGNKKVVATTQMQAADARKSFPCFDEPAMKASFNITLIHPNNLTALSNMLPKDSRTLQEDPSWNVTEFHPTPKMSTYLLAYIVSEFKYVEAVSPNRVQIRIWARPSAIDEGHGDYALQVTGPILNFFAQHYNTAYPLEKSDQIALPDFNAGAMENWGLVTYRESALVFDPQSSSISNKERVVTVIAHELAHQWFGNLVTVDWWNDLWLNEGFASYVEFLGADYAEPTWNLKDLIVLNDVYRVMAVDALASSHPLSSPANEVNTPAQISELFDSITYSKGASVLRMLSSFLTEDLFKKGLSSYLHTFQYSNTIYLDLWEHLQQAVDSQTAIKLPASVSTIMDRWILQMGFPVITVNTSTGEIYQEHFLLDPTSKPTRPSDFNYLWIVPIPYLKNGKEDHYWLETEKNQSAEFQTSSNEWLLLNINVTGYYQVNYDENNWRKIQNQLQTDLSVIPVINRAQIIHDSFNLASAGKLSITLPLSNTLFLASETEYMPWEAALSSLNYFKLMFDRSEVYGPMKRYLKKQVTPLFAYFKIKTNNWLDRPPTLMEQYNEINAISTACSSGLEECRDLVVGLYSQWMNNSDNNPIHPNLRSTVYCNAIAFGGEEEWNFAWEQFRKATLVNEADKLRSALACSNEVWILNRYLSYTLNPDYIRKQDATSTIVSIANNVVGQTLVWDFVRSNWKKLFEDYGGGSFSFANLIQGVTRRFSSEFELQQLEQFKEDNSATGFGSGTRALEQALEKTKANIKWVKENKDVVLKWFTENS
Method in brief: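 Wistar rats (80–100 days, 260–300 g) got one intraperitoneal injection of inhibitor, 3 μg/g body weight in 100 μL 0.9% saline, or saline alone (n = 6 per group). Decapitation 1 h later; organs frozen, stored at −70 °C. NaCl-washed membranes from 10% (w/v) homogenates in 50 mM Tris-HCl pH 8. APN kinetic assay as for porcine APN, 30 min. Mean ± SD; ANOVA, Tukey-Kramer.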

[2] = target: porcine kidney cortex glutamyl aminopeptidase (porcine aminopeptidase A; pAPA) (Sus scrofa, UniProt Q95334); experiment: Porcine aminopeptidase A; assay type: biochemical; settings: read-out: IC50 vs pAPA; dose-response, L-Glu-pNA
Method in brief: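 Microsomes from porcine kidney cortex, prepared as for placental APN, used at 1 mg/mL in 50 mM Tris-HCl pH 8, 0.1% Triton X100, 1 mM CaCl2. Substrate L-Glu-pNA at or below one KM. p-Nitroaniline release read at 405 nm every 15 s for 5 min, 37 °C. Test compounds came from 10 mM DMSO stocks diluted in buffer. IC50 came from nonlinear regression of dose-response data.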

Wistar rats = experiment: Mortality and spontaneous behavior after intraperitoneal injection; assay type: in vivo; settings: 3 μg/g b.w. intraperitoneal, compared to the vehicle group (not shown)
[3] = target: Human placental aminopeptidase N (hAPN) (Homo sapiens, UniProt P15144); experiment: Human placental aminopeptidase N; assay type: biochemical; settings: read-out: IC50 vs hAPN; 30 min pre-incubation; substrate at KM; n = 4
[4] = rat, 3 μg/g b.w. intraperitoneal, 60 min, vs saline injected animals

Chain of porcine kidney cortex glutamyl aminopeptidase (porcine aminopeptidase A; pAPA) (Q95334 whole entry): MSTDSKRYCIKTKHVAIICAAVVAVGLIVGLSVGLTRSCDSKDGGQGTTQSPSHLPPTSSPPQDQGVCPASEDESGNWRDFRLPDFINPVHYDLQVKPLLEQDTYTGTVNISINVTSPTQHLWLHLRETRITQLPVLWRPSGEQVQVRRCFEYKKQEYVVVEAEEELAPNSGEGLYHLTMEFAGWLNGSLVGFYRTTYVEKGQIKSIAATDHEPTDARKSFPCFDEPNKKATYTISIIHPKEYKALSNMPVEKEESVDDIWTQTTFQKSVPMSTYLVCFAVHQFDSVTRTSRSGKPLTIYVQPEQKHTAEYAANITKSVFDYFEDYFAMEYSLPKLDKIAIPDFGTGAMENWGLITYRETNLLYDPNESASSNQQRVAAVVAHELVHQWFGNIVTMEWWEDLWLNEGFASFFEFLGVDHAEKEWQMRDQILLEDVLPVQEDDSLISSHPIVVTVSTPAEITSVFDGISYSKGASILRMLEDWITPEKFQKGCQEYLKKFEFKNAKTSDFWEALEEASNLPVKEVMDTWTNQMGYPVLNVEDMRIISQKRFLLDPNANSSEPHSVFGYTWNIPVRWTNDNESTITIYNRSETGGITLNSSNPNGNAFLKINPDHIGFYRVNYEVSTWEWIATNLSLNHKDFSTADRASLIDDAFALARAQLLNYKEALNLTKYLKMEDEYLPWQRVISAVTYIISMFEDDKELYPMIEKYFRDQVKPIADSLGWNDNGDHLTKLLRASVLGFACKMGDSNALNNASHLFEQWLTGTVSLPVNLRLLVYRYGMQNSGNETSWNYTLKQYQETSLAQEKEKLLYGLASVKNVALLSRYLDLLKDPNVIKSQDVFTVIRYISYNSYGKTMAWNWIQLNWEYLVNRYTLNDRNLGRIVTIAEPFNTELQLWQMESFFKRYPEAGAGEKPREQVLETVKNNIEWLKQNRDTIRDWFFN
Chain of Human placental aminopeptidase N (hAPN) (P15144 whole entry): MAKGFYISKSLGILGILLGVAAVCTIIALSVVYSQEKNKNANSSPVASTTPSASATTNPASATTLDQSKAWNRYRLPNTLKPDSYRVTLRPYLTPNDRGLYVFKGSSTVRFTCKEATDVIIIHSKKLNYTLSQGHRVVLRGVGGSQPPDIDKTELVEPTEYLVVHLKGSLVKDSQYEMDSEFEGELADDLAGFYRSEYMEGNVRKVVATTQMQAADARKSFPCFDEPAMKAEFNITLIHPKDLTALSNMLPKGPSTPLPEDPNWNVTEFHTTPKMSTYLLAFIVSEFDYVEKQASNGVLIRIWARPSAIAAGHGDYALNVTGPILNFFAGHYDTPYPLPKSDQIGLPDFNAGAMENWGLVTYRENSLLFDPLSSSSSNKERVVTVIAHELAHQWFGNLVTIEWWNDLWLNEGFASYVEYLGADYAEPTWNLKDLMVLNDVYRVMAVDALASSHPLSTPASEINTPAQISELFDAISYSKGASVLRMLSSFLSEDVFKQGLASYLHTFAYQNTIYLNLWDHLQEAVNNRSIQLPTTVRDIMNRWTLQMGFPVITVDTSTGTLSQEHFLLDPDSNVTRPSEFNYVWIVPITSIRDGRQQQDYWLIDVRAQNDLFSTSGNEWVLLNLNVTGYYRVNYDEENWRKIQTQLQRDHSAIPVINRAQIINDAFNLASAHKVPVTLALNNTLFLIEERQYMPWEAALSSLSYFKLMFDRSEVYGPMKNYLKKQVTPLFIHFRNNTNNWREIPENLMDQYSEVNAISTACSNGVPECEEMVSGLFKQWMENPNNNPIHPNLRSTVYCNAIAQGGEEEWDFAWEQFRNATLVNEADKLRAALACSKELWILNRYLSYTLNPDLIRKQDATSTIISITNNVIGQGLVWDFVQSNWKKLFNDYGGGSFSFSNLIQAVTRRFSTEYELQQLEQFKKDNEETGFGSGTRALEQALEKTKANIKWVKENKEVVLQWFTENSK

Row | SMILES | Inhibition Type [1] | α (pAPN) [1] | IC50 [1] | blood-brain barrier crossing (rat APN activity) | APN activity in brain (rat APN activity; [4]) | APN activity in kidney (rat APN activity; [4]) | APN activity in liver (rat APN activity; [4]) | APN activity in pancreas (rat APN activity; [4]) | IC50 [2] | mortality or change in rat spontaneous behavior (Wistar rats) | IC50 [3]
1 | N#Cc1cc(Cc2ccc3c(ccc4ccccc43)c2C#N)cc2c1ccc1ccccc12 [JFD00064, 2-[(1-cyano-3-phenanthryl)methyl]phenanthrene-1-carbonitrile] | Non-competitive α > 1 | 2.69 | 2830 ± 100 nM | crossed the blood-brain barrier | decreased APN activity | decreased APN activity | decreased APN activity | inhibited the APN activity | 1.82 ± 0.11 µM | did not induce any mortality or change in rat spontaneous behavior | –
2 | CC(C)C[C@H](NC(=O)[C@@H](O)[C@H](N)Cc1ccccc1)C(=O)O [Bestatin, reference compound] | Non-competitive α > 1 | 5.97 | – | – | – | – | – | – | – | – | –
3 | O=C(NNC(=NS(=O)(=O)c1ccc(-n2nc(C(F)(F)F)cc2-c2cccs2)cc1)N1CCCC1)c1ccc(Cl)cc1 [BTB07018, N1-[[2-(4-chlorobenzoyl)hydrazino](tetrahydro-1H-pyrrol-1-yl)methylidene]-4-[5-(2-thienyl)-3-(trifluoromethyl)-1H-pyrazol-1-yl]benzene-1-sulfonamide] | Non-competitive α > 1 | 1.82 | 2290 ± 100 nM | crossed the blood-brain barrier | decreased APN activity | decreased APN activity | decreased APN activity | – | 4.74 ± 0.1 µM | did not induce any mortality or change in rat spontaneous behavior | 2670 ± 110 nM
4 | C(=C1c2ccccc2-c2c1ccc1ccccc21)c1cc2c3c(cccc3c1)-c1ccccc1-2 [BTB11079, 2-(7H-benzo[c]fluoren-7-ylidenmethyl)fluoranthene] | Non-competitive α > 1 | 11.40 | 2950 ± 100 nM | – | – | – | – | – | 3.88 ± 0.11 µM | did not induce any mortality or change in rat spontaneous behavior | –
